From ChEMBL document CHEMBL1140911, “Semisynthesis, biological activity, and molecular modeling studies of C-ring-modified camptothecins” (J Med Chem, 2009)
Where a name gives a salt, the structure may show the parent alone. The source made the active and inactive calls. The rule behind the calls is not given here.

How the values were obtained:
NCI-H460 = experiment: Antiproliferative activity against human NCI-H460 cells after short term exposure for 1 hr measured after 72 hrs in drug-free medium; assay type: functional, cell-based
Summary of the method: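 NCI-H460 human NSCLC cells grown in RPMI 1640 with 10% FCS. IC50 is the concentration giving 50% decrease in cell growth relative to untreated control.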

[1] = molecular target: T1, DNA topoisomerase 1 (Homo sapiens) (UniProt P11387); experiment: Induction of human recombinant topoisomerase 1-mediated SV40 DNA cleavage at 1 to 50 uM after 30 mins by PAGE
T1 sequence (whole entry): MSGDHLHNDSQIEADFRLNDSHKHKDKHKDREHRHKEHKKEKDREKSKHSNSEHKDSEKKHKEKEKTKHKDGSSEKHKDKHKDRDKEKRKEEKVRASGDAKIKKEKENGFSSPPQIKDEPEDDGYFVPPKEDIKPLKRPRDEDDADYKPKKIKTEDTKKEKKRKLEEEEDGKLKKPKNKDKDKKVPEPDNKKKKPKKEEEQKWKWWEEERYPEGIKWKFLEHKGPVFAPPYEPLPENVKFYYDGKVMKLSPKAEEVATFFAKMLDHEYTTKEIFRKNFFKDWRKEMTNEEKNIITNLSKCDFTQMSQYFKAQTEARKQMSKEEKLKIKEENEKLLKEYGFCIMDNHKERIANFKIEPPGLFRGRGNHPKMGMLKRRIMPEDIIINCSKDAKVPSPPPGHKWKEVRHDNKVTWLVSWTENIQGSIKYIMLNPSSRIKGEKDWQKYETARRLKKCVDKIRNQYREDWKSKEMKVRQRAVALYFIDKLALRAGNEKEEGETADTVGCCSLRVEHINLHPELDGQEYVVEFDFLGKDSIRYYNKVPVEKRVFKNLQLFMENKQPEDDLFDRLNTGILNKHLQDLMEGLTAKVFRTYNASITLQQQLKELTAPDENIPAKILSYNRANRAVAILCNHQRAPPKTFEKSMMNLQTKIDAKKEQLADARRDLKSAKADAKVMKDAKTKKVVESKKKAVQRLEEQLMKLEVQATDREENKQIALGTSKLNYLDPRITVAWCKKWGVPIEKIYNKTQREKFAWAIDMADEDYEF
Summary of the method: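 Substrate was a gel-purified 751-bp BamHI-EcoRI SV40 DNA fragment, uniquely 3′-end labeled (20 000 cpm/sample). It was reacted with full-length human recombinant topo I and drug at 1, 10 and 50 µM in 10 mM Tris-HCl pH 7.6, 150 mM KCl, 5 mM MgCl2, 15 µg/mL BSA, 0.1 mM DTT, 30 min at 37 °C. Stopped with 0.5% SDS/0.3 mg/mL proteinase K, 45 min, 42 °C. Run on denaturing 8% polyacrylamide gel and quantified by phosphorimaging. Band intensity was compared with SN38 reference.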

| Structure (SMILES) | IC50 (NCI-H460) [µM] | Activity [1] |
| --- | --- | --- |
| CC[C@@]1(O)C(=O)OCc2c1cc1n(c2=O)[C@@H](N(NC(=O)OCc2ccccc2)C(=O)OCc2ccccc2)c2cc3ccccc3nc2-1 | 85 | – |
| CC[C@@]1(O)C(=O)OCC2=C1C=C1c3nc4ccccc4cc3C3NN=C2N13 (mixture of isomers) | 46.8 | Active |
| CC[C@@]1(O)C(=O)OCc2c1cc1n(c2=O)[C@H](F)c2cc3ccccc3nc2-1 | 56 | Active |
| CC[C@@]1(O)C(=O)OCc2c1cc1n(c2=O)[C@@H](N(NC(=O)OC(C)(C)C)C(=O)OC(C)(C)C)c2cc3ccccc3nc2-1 | > 173 | – |
| CC[C@@]1(O)C(=O)OCc2c1cc1n(c2=O)C(N)c2cc3ccccc3nc2-1 (stereo not given in full) | 30 | Active |
| CC[C@@]1(O)C(=O)OCc2c1cc1n(c2=O)[C@@H](N=[N+]=[N-])c2cc3ccccc3nc2-1 | 11.5 | – |
| CC[C@@]1(O)C(=O)OCc2c1cc1n(c2=O)C(CCCO)c2cc3ccccc3nc2-1 (mixture of isomers) | 16 | – |
| CC[C@@]1(O)C(=O)OCc2c1cc1n(c2=O)[C@H](N=[N+]=[N-])c2cc3ccccc3nc2-1 | 6.7 | Active |
| CC[C@@]1(O)C(=O)OCc2c1cc1n(c2=O)[C@H](N(NC(=O)OC(C)(C)C)C(=O)OC(C)(C)C)c2cc3ccccc3nc2-1 | 77 | Active |
| CC[C@@]1(O)C(=O)OCc2c1cc1n(c2=O)[C@@H](F)c2cc3ccccc3nc2-1 | 56 | Active |
| CCc1c2c(nc3ccc(O)cc13)-c1cc3c(c(=O)n1C2)COC(=O)[C@]3(O)CC [7-ETHYL-10-HYDROXYCAMPTOTHECIN] | 0.13 | Active |
| CC[C@@]1(O)C(=O)OCc2c1cc1c3nc4ccccc4cc3c3nnc2n13 | 10.6 | Active |
| CC[C@@]1(O)C(=O)OCc2c1cc1n(c2=O)C(N=[N+]=[N-])(N=[N+]=[N-])c2cc3ccccc3nc2-1 (stereo not given in full) | 9.3 | – |
| CC[C@@]1(O)C(=O)OCc2c1cc1n(c2=O)Cc2cc3c(CN(C)C)c(O)ccc3nc2-1 [TOPOTECAN HYDROCHLORIDE] | 0.61 | – |
| CC[C@@]1(O)C(=O)OCc2c1cc1n(c2=O)[C@H](N(NC(=O)OCc2ccccc2)C(=O)OCc2ccccc2)c2cc3ccccc3nc2-1 | 60 | – |
| CC[C@@]1(O)C(=O)OCc2c1cc1n(c2=O)C(C)c2cc3ccccc3nc2-1 (mixture of isomers) | 5.9 | Active |
